Values after ≈ are worked out from the molar mass of the structure shown. Active and inactive are the calls of the source. No cut-off for these calls is given here. Where a SMILES comes first, the peptide text is derived from it. Bridges are numbered along the chain shown (N, C = ends). [ ]: non-standard residue; d: D form. The star is where a group is joined. X1 = CC[C@H](C)CCCCC(=O)*; Dab = NCC[C@H](N)C(=O)O
What was measured:
Staphylococcus aureus [1] = assay: Antibacterial activity against Staphylococcus aureus ATCC 29213 assessed as inhibition of growth measured after 24 hrs by CLSI based broth microdilution method; assay type: functional
Escherichia coli [2] = assay: Antibacterial activity against Escherichia coli ATCC 25922 assessed as inhibition of growth measured after 24 hrs by CLSI based broth microdilution method; assay type: functional
Cell membrane [3] = assay: Induction of membrane depolarization in Staphylococcus aureus ATCC 29213 assessed as increased the fluorescence intensity at 1 to 2 times of MIC incubated for 80 min by [DiSC3(5)] probe based fluorescence assay; assay type: functional, subcellular
Method in brief: (§1)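 Log-phase cells at 10^7 CFU/mL in PBS with 0.4 µM DiSC3(5) and 0.1 M KCl, kept in the dark. […] Fluorescence (ex 622, em 670 nm) was recorded continuously for 80 min.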

Cell membrane [4] = assay: Induction of membrane depolarization in Escherichia coli ATCC 25922 assessed as increased the fluorescence intensity at 1 to 2 times of MIC incubated for 80 min by [DiSC3(5)] probe based fluorescence assay; assay type: functional, subcellular; method in brief: as §1
Cell membrane [5] = assay: Induction of membrane disruption in Staphylococcus aureus ATCC 29213 at 1 to 4 x MIC measured within 20 min by Ethidium bromide based fluorescence assay; assay type: functional, subcellular
Method in brief: (§2)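 Log-phase cells washed and resuspended in PBS at about 10^8 CFU/mL. Ethidium bromide ([…], stated as final) and compound at various concentrations were added. Fluorescence (ex 540, em 590 nm) was read every 20 min for 80 min against a solvent control.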

Staphylococcus aureus [6] = assay: Antibacterial activity against Staphylococcus aureus ATCC 29213 infected in mouse C57BL/6 bacterimia model assessed as reduction in number of viable pathogens in peritoneal cavity at 24 mg/kg, ip treated 1 hr after infection measured after 24 hrs; assay type: functional, organism-based
Method in brief: (§3)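 Male C57BL/6 mice (20 ± 2 g, 7 per group) got an ip injection of 200 µL mid-log S. aureus in sterile saline (about 10^9 CFU per 20 g). Compound was given ip 1 h later. Controls were 0.9% saline and polymyxin B 12 mg/kg. After 24 h, peritoneal lavage (2 mL PBS) was serially diluted 10-fold onto TSA and incubated 18-24 h at 37 °C. CFU were counted.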

Escherichia coli [7] = assay: Induction of morphological changes in Escherichia coli ATCC 25922 assessed as damaged cells at MIC incubated for 12 hrs by Transmission electron microscopy; assay type: functional, organism-based
Method in brief: (§4)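 Cells treated with 1× MIC compound or PBS, then washed three times in PBS. Pellets were fixed in 2.5% glutaraldehyde and then 1% osmium tetroxide, 2 h each, and examined by TEM.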

Staphylococcus aureus [8] = assay: Antibacterial activity against Staphylococcus aureus ATCC 29213 infected in mouse C57BL/6 bacterimia model assessed as reduction in number of viable pathogens in peritoneal cavity at 12 mg/kg, ip treated 1 hr after infection measured after 24 hrs; assay type: functional, organism-based; method in brief: as §3
Cell membrane [9] = assay: Induction of cell membrane damage in Staphylococcus aureus ATCC 29213 assessed as fluorescence emission at MIC after 1 hr by propidium iodide staining based transmission electron microscopy (Rvb= 1.53%); assay type: functional, subcellular; details: in the assay text read “flow cytometry” for “transmission electron microscopy”
Method in brief: (§5)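 Log-phase bacteria diluted in PBS to about 10^9 CFU/mL and exposed to 1× MIC compound at 37 °C for 1 h. Cells were washed and stained with 60 µM propidium iodide in the dark for 15 min, then read at once by flow cytometry. The percentage of PI-stained cells was reported against an untreated control.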

Cell membrane [10] = assay: Induction of membrane disruption in Escherichia coli ATCC 25922 at 1 to 4 x MIC measured within 20 min by Ethidium bromide based fluorescence assay; assay type: functional, subcellular; method in brief: as §2
Staphylococcus aureus [11] = assay: Induction of morphological changes in Staphylococcus aureus ATCC 29213 assessed as damaged cells at MIC incubated for 12 hrs by Transmission electron microscopy; assay type: functional, organism-based; method in brief: as §4
Staphylococcus aureus [12] = assay: Antibacterial activity against Staphylococcus aureus ATCC 29213 assessed as bacterial growth inhibition at 0.5 times of MIC concentration measured at logarithmic phase 6 th hr of bacterial cycle; assay type: functional, organism-based; details: time 24.0 hrs
Method in brief: (§6)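 Bacteria grown in Mueller Hinton broth with compound at several MIC multiples, shaken at 220 rpm and 37 °C for 24 h. Growth was recorded every 2 h over the 24 h. The solvent control was 1% DMSO under the same conditions.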

[13] = Toxicity in rabbit red blood cells assessed as hemolysis at 3 to 22.5 ug/ml incubated for 1 hr relative to control; assay type: cell-based, Oryctolagus cuniculus, Erythrocyte; details: at 3 to 22.5 µg/mL, dose 3-22.5 µg/ml, read-out: Activity
Method in brief: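 Washed rabbit erythrocytes at 2% in PBS were mixed with compound at final 3 to 22.5 µg/mL for 1 h at room temperature. After centrifugation at 1500 rpm for 10 min, supernatant absorbance was read at 450 nm. Hemolysis % = (A − A_PBS)/(A_Triton − A_PBS) × 100, with 0.5% Triton X-100 as the positive control. Run in triplicate.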

Staphylococcus aureus [14] = assay: Induction of morphological changes in Staphylococcus aureus ATCC 29213 assessed as deformed, pitted and shriveled surface at MIC incubated for 12 hrs by scanning electron microscopy; assay type: functional, organism-based
Method in brief: (§7)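 Cells treated with 1× MIC compound or PBS, then washed three times in PBS. Pellets were fixed in 2.5% glutaraldehyde for 2 h, dehydrated through an ethanol series, critical-point dried and gold-coated. Imaging was by SEM at 3 kV.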

Escherichia coli [15] = assay: Antibacterial activity against Escherichia coli ATCC 25922 assessed as bacterial growth inhibition at 1 to 2 times of MIC concentration measured at logarithmic phase 6 th hr of bacterial cycle; assay type: functional; details: time 6 hrs; method in brief: as §6
Cell membrane [16] = assay: Induction of cell membrane damage in Escherichia coli ATCC 25922 assessed as fluorescence emission at MIC after 1 hr by propidium iodide staining based transmission electron microscopy (reference value: 4.34%); assay type: functional, subcellular; details: in the assay text read “flow cytometry” for “transmission electron microscopy”; method in brief: as §5
Staphylococcus aureus [17] = assay: Antibacterial activity against Staphylococcus aureus ATCC 29213 assessed as bacterial growth inhibition at 1 to 2 times of MIC concentration measured at logarithmic phase 6 th hr of bacterial cycle; assay type: functional; details: time 6 hrs; method in brief: as §6
Escherichia coli [18] = assay: Antibacterial activity against Escherichia coli ATCC 25922 assessed as bacterial growth inhibition at 0.5 times of MIC concentration measured at logarithmic phase 6 th hr of bacterial cycle; assay type: functional, organism-based; details: time 24.0 hrs; method in brief: as §6
Escherichia coli [19] = assay: Induction of morphological changes in Escherichia coli ATCC 25922 assessed as deformed, pitted and shriveled surface at MIC incubated for 12 hrs by scanning electron microscopy; assay type: functional, organism-based; method in brief: as §7

Structure (SMILES)	MIC (Staphylococcus aureus [1]) [mg/L]	MIC (Escherichia coli [2]) [mg/L]	other results
CCCCN(CCCC)c1nccc(NCc2ccc(-c3ccccc3)s2)n1	> 32	> 32	–
CC(C)Nc1nccc(NCc2ccc(-c3ccccc3)s2)n1	> 32	> 32	–
CC(C)CN(CC(C)C)c1nccc(NCc2ccc(-c3ccccc3)s2)n1	> 32	> 32	–
c1ccc(-c2ccc(CNc3ccnc(N4CCOCC4)n3)s2)cc1	> 32	> 32	–
CCNc1nccc(NCc2ccc(-c3ccccc3)s2)n1	> 32	16 (≈ 51.5 µM)	–
O=C(N[C@H](CO)[C@H](O)c1ccc([N+](=O)[O-])cc1)C(Cl)Cl [CHLORAMPHENICOL]	8 (≈ 24.8 µM)	8 (≈ 24.8 µM)	–
CCCN(CCC)c1nccc(NCc2ccc(-c3ccccc3)s2)n1	> 32	8 (≈ 21.8 µM)	–
Clc1nccc(NCc2csc(-c3ccccc3)n2)n1	> 32	> 32	–
CN[C@H](CC(C)C)C(=O)N[C@H]1C(=O)N[C@@H](CC(N)=O)C(=O)N[C@H]2C(=O)N[C@H]3C(=O)N[C@H](C(=O)N[C@H](C(=O)O)c4cc(O)cc(O)c4-c4cc3ccc4O)[C@H](O)c3ccc(c(Cl)c3)Oc3cc2cc(c3O[C@@H]2O[C@H](CO)[C@@H](O)[C@H](O)[C@H]2O[C@H]2C[C@](C)(N)[C@H](O)[C@H](C)O2)Oc2ccc(cc2Cl)[C@H]1O [VANCOMYCIN]	–	1 (≈ 0.69 µM)	–
c1ccc(-c2ccc(CNc3ccnc(N4CCNCC4)n3)s2)cc1	> 32	> 32	–

Further lines, with some results ahead:

MIC (Staphylococcus aureus [1]) [mg/L]	MIC (Escherichia coli [2]) [mg/L]	Structure (SMILES)	other results
8 (≈ 21.5 µM)	8 (≈ 21.5 µM)	CC(C)CNc1nccc(NCc2ccc(-c3ccc(Cl)cc3)s2)n1	–
4 (≈ 11.8 µM)	> 32	CCCCNc1nccc(NCc2ccc(-c3ccccc3)s2)n1	–
> 32	> 32	CC(C)CNc1nccc(NCc2csc(-c3ccccc3)n2)n1	–
8 (≈ 23.8 µM)	8 (≈ 23.8 µM)	c1ccc(-c2ccc(CNc3ccnc(N4CCCC4)n3)s2)cc1	–
4 (≈ 10.9 µM)	4 (≈ 10.9 µM)	COc1ccc(-c2ccc(CNc3ccnc(NCC(C)C)n3)s2)cc1	–
4 (≈ 9.58 µM)	2 (≈ 4.79 µM)	CC(C)CNc1nccc(NCc2ccc(-c3ccc(Br)cc3)s2)n1	–
3 (≈ 7.19 µM)	2 (≈ 4.79 µM)	CC(C)CNc1nccc(NCc2ccc(-c3cccc(Br)c3)s2)n1	Activity (Cell membrane [3]): Active; Activity (Cell membrane [4]): Active; Activity (Cell membrane [5]): Active; Activity (Staphylococcus aureus [6]): Active; Activity (Escherichia coli [7]): Active; Activity (Staphylococcus aureus [8]): Active; Activity (Cell membrane [9]): 58.5%; Activity (Cell membrane [10]): Active; Activity (Staphylococcus aureus [11]): Active; Activity (Staphylococcus aureus [12]): Active; hemolysis at 1 h [13]: < 20%; Activity (Staphylococcus aureus [14]): Active; inhibition (INH) (Escherichia coli [15]): 100%; Activity (Cell membrane [16]): 77.2%; inhibition (INH) (Staphylococcus aureus [17]): 100%; Activity (Escherichia coli [18]): Active; Activity (Escherichia coli [19]): Active
8 (≈ 18 µM)	8 (≈ 18 µM)	CC(C)CNc1nccc(NCc2ccc(-c3ccc(OCc4ccccc4)cc3)s2)n1	–
8 (≈ 20.3 µM)	2 (≈ 5.07 µM)	CC(C)CNc1nccc(NCc2ccc(-c3ccc(C(C)(C)C)cc3)s2)n1	–
8 (≈ 23.6 µM)	8 (≈ 23.6 µM)	CC(C)CNc1nccc(NCc2ccc(-c3ccccc3)s2)n1	–
8 (≈ 19.2 µM)	4 (≈ 9.58 µM)	CC(C)CNc1nccc(NCc2ccc(-c3ccccc3Br)s2)n1	–
8 (≈ 22.4 µM)	> 32	CC(C)CNc1nccc(NCc2ccc(-c3ccc(F)cc3)s2)n1	–
512 (≈ 425 µM)	32 (≈ 26.6 µM)	CC[C@H](C)CCCCC(=O)N[C@@H](CCN)C(=O)N[C@H](C(=O)N[C@@H](CCN)C(=O)N[C@H]1CCNC(=O)[C@H]([C@@H](C)O)NC(=O)[C@H](CCN)NC(=O)[C@H](CCN)NC(=O)[C@H](CC(C)C)NC(=O)[C@@H](Cc2ccccc2)NC(=O)[C@H](CCN)NC1=O)[C@@H](C)O (X1-[Dab]T[Dab][Dab][Dab][dF]L[Dab][Dab]T; lactam 4-C)	–
16 (≈ 49.3 µM)	8 (≈ 24.7 µM)	CCCNc1nccc(NCc2ccc(-c3ccccc3)s2)n1	–

From ChEMBL document CHEMBL4765269, “Design, synthesis and evaluation of phenylthiazole and phenylthiophene pyrimidindiamine derivatives targeting the bacterial membrane” (Eur J Med Chem, 2020)
